For test [1], the system named is Vero. Briefly: In vitro antiviral activity against Parainfluenza 3 (C243 strain)cell line in Vero cells. The test is classed as functional, Chlorocebus sabaeus.
Test [2] can be described thus: Effect on de novo purine biosynthesis when [14C]formate was incorporated to fraction WI-L2 cells at 25 uM with preincubation time of 4 h. The class given is functional, Homo sapiens. Put shortly: (§1)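 WI-L2 cells (or adenosine kinase-deficient mutant) kept in log phase in RPMI 1640 with 5% dialyzed FBS, 20 mM NaHEPES pH 7.5, 2 mM glutamine; preincubated with drug at 37 °C, then labeled with [14C]formate. De novo purine synthesis read as [14C]formate incorporation into cellular (hot acid-soluble) and excreted purines, scored as inhibition.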

The subject of test [3] is HeLa. In words: In vitro antiviral activity against Vaccinia virus (Elstree strain) cell line in HeLa cells. The test is classed as functional, Homo sapiens.
The test system of test [4] is WIL2. In words: Inhibitory concentration of compound that inhibits tumor cell growth by 50% in Human B-lymphoblast (WI-L) cell line. The class given is functional. The following applies: read-out: ID50 (the source's name). Put shortly: (§2)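 Incubation was 3 days for L1210 and WI-L2 and 5 days for LoVo/L. MTT was added for 2 to 5 h and formazan was read by absorbance. ID50 is the concentration giving 50% of untreated control growth.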

Test [5] relates to Vero. In words: In vitro antiviral activity against herpes simplex virus type 2 (MS strain) cell line in Vero cells. The test is classed as functional, Chlorocebus sabaeus.
The subject of test [6] is LoVo. In words: Inhibitory concentration of compound that inhibits tumor cell growth by 50% in Human colon carcinoma (LoVo/L) cell line. The test is classed as functional. The following applies: read-out: ID50 (the source's name). Put shortly: as §2
The test system of test [7] is L1210. Briefly: Inhibitory concentration of compound that inhibits tumor cell growth by 50% in Murine leukemia (L1210) cell line. The test is classed as functional. As to conditions: Mus musculus, read-out: ID50 (the source's name). Put shortly:
as §2

For test [8], the species on record is Homo sapiens. In words: Effect on de novo purine biosynthesis when [14C]-formate was incorporated into WI-L2 media at 50 uM with pre-incubation time of 8 h. The test is classed as functional. Put shortly:
(§3)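 WI-L2 cells preincubated with drug at 37 °C before [14C]formate labeling. Read-out: [14C]formate incorporation into cellular and excreted purines (hot acid-soluble fraction). Cells grown in RPMI 1640 with 5% dialyzed fetal bovine serum, 20 mM NaHEPES pH 7.5, 2 mM glutamine, and kept in log phase between 0.5 and 12×10^5 cells/mL.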

Test [9] can be described thus: Effect on de novo purine biosynthesis when [14C]-formate was incorporated into WI-L2 cells at 50 uM with pre-incubation time of 8 h. The class given is functional, Homo sapiens. Put shortly:
(§4)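 Cells were preincubated with drug at 37 °C, then labelled with [14C]formate. De novo purine synthesis was read as label incorporated into cellular and excreted purines (hot acid-soluble fraction).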

For test [10], the species on record is Homo sapiens. Briefly: Effect on de novo purine biosynthesis when [14C]formate was incorporated to WI-L2 media at 0.25 uM with preincubation time of 8 h. The test is classed as functional. Put shortly: as §1
The nature of test [11]: Effect on de novo purine biosynthesis when [14C]formate was incorporated to WI-L2 cells at 2.5 uM with preincubation time of 8 h. The class given is functional, Homo sapiens. Put shortly: as §1
The nature of test [12]: Effect on de novo purine biosynthesis when [14C]formate was incorporated to WI-L2 cells at 0.25 uM with preincubation time of 8 h. The class given is functional, Homo sapiens. Put shortly:
as §1

The test system of test [13] is Vero. In words: In vitro antiviral activity against Parainfluenza 3 (C243 strain) cell line in Vero cells. The test is classed as functional, Chlorocebus sabaeus.
For test [14], the species on record is Homo sapiens. Briefly: Effect on de novo purine biosynthesis when [14C]formate was incorporated to WI-L2 media at 2.5 uM with preincubation time of 8 h. The class given is functional. Put shortly:
as §1

Test [15] in a line: Effect on de novo purine biosynthesis when [14C]formate was incorporated to WI-L2 cells at 50 uM with preincubation time of 8 h. The class given is functional, Homo sapiens. Put shortly: as §4
For test [16], the species on record is Homo sapiens. In words: Effect on de novo purine biosynthesis when [14C]formate was incorporated to WI-L2 media at 50 uM with preincubation time of 8 h. The class given is functional. Put shortly: as §3
Test [17] can be described thus: Effect on de novo purine biosynthesis when [14C]-formate was incorporated to WI-L2 cells at 25 uM with preincubation time of 4 h. The class given is functional, Homo sapiens. Put shortly:
as §1

For test [18], the species on record is Homo sapiens. In words: Effect on de novo purine biosynthesis when [14C]-formate was incorporated to WI-L2 media at 0.25 uM with pre-incubation time of 8 h. The test is classed as functional. Put shortly: as §1
The species entered for test [19] is Homo sapiens. Briefly: Effect on de novo purine biosynthesis when [14C]-formate was incorporated to WI-L2 media at 2.5 uM with pre-incubation time of 8 h. The test is classed as functional. Put shortly: as §1

The structures appear in SMILES notation.

As for `COc1ncnc2c(N[C@H]3O[C@H](CO)[C@@H](O)[C@H]3O)ncnc12`, the Virus rating in [1] was 0.7; in test [3] it was 0.9; in [5] it was 0.1. Also, the Control in test [2] was 98.2%. Also, the IC50 is 2.5 µM in test [4], 18.7 µM in [6] and 2.9 µM in test [7].
For the compound `Nc1ncnc2c(NC3O[C@H](CO)[C@@H](O)[C@H]3O)nc(Cl)nc12` (some centres not stated), the Control in [8] came to 43.4%; in test [9] it was 16.4%.
Take `Nc1ncnc2c(N[C@H]3O[C@H](CO)[C@@H](O)[C@H]3O)ncnc12`: the Virus rating came out at 1.4 in [1], 1 in test [3] and 0.2 in test [5]. In addition, the figures for the IC50 in test [4], in [6] and in [7] were 0.25 µM, 1 µM and 0.38 µM, respectively.
For `Nc1ncnc2c(N[C@@H]3O[C@H](CO)[C@@H](O)[C@H]3O)ncnc12`, the Control worked out at 71.9% in test [10], 29.9% in test [11], 79.5% in test [12] and 54.6% in test [14]. Also, the figures for the Virus rating in test [3], in [5] and in test [13] were 1.3, 0.8 and 0.7, respectively. Further, the IC50 came out at 0.2 µM in [4], 7 µM in test [6] and 0.8 µM in test [7].
On to `CN(C)c1ncnc2c(NC3O[C@H](CO)[C@@H](O)[C@H]3O)ncnc12` (some centres not stated), for which the figures for the Control in test [15] and in test [16] were 50.7% and 85.8%, respectively.
For `OC[C@H]1OC(Nc2ncnc3c(O)ncnc23)[C@H](O)[C@@H]1O` (some centres not stated), the Control was determined as 98.2% in test [15] and 106% in test [16].
On to `Nc1nc(NC2O[C@H](CO)[C@@H](O)[C@H]2O)c2ncnc(N)c2n1` (some centres not stated), for which the Control in test [10] worked out at 89.8%; in test [11], 91.2%.
Consider `COc1ncnc2c(N[C@@H]3O[C@H](CO)[C@@H](O)[C@H]3O)ncnc12`, for which the Control in test [17] came to 4.3%; in [11], 2.7%; in test [12], 41.9%; in test [18], 63%; in test [19], 41.8%. Besides, the Virus rating turned out to be 0.7 in test [1], 1 in test [3] and 0.2 in [5]. The IC50 in test [4] came out at 0.06 µM; in [6], 0.28 µM; in [7] it was 0.04 µM.
